Assay [1] is filed under the species Rattus norvegicus. Nature of the assay: In vitro inhibition of palmitate oxidation; Inactive. The format is functional. Summed up: (§1)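 In vitro assay in rat hemidiaphragm muscle, using [1-¹⁴C]palmitic acid as the labeled substrate. Read-out was inhibition of oxidation of the labeled palmitate.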
The test system of assay [2] is Rattus norvegicus. Description: Minimum effective concentration by rat glucose tolerance test (po); Inactive. The format is functional, organism-based.
The species entered for assay [3] is Rattus norvegicus. Nature of the assay: Compound was tested in vitro for inhibition of palmitate oxidation; Inactive. The format is functional. A digest of the protocol:
as §1

In assay [4] the test system is Rattus norvegicus. Nature of the assay: Maximum lowering of blood glucose when 100 mg/kg of the drug administered orally was reported by rat glucose tolerance test; Inactive. In kind it is functional, organism-based. Details: dose 100 mg/kg.
For assay [5], the species on record is Rattus norvegicus. Description: In vitro inhibition of palmitate oxidation. In kind it is functional. A digest of the protocol: as §1
The test system of assay [6] is Rattus norvegicus. Description: Minimum effective concentration by rat glucose tolerance test (po). In kind it is functional. Particulars: read-out: MED.
Assay [7] is filed under the species Rattus norvegicus. Description: Compound was tested in vitro for inhibition of palmitate oxidation. In kind it is functional. Particulars: for minimal effective concentration: Rattus norvegicus, read-out: MEC. Summed up: as §1
In assay [8] the test system is Rattus norvegicus. Nature of the assay: Maximum lowering of blood glucose when 100 mg/kg of the drug administered orally was reported by rat glucose tolerance test. In kind it is functional. As to conditions: route oral.
Assay [9] deals with Rattus norvegicus. Description: Maximum lowering of blood glucose when 25 mg/kg of the drug administered orally was reported by rat glucose tolerance test. In kind it is functional. Particulars: route oral.
Assay [10] concerns Rattus norvegicus. Nature of the assay: Maximum lowering of blood glucose when 60 mg/kg of the drug administered orally was reported by rat glucose tolerance test. The format is functional. Particulars: route oral.
The subject of assay [11] is Rattus norvegicus. Nature of the assay: Maximum lowering of blood glucose when 50 mg/kg of the drug administered orally was reported by rat glucose tolerance test. The format is functional. As to conditions: route oral.
Assay [12] relates to Rattus norvegicus. Description: Maximum lowering of blood glucose when 75 mg/kg of the drug administered orally was reported by rat glucose tolerance test. The format is functional. As to conditions: route oral.

The source made the active and inactive calls. The rule behind the calls is not given here.

With `CCCCCCCCCCCCCCC1(CO)CO1` (configuration not stated), the IC50 result in the assay filed under Rattus norvegicus [1] is on record as “Not Active”. Also, the MED entry in the assay on Rattus norvegicus [2] is “inactive”. The MEC entry in the assay filed under Rattus norvegicus [3] is “inactive”. In addition, the Max lowering result in the assay with Rattus norvegicus [4] is “inactive”.
For the compound `CCCCCCCCCCCCCC1(C(=O)OC)CO1` (configuration not stated), the half-maximal inhibitory concentration (IC50) in the assay filed under Rattus norvegicus [5] (Rattus norvegicus) is 13 µM. Also, in the assay on Rattus norvegicus [6], the minimal effective dose is 5 mg/kg. Moreover, the minimal effective concentration in the assay filed under Rattus norvegicus [7] is 1 µM. Further, the Max lowering with Rattus norvegicus [8] is 37%.
Compound `CCCCCCCCCCCCCCC1(C(=O)OCC(O)CO)CO1` (configuration not stated) had an IC50 in the assay listed under Rattus norvegicus [5] (Rattus norvegicus) of 16 µM. Moreover, the minimal effective dose in the assay on Rattus norvegicus [6] was 5 mg/kg. Also, the minimal effective concentration in the assay filed under Rattus norvegicus [7] was 10 µM. In addition, in the assay on Rattus norvegicus [9], the Max lowering is reported as 31%.
For the compound `CCCCCCCCCCCCCCCCCCCCCCC1(C(=O)OC)CO1` (configuration not stated), the IC50 result in the assay filed under Rattus norvegicus [1] is “Not Active”. Besides, in the assay with Rattus norvegicus [6], the minimal effective dose stood at 10 mg/kg. Moreover, the MEC result in the assay listed under Rattus norvegicus [3] is “inactive”. Moreover, in the assay on Rattus norvegicus [8], the Max lowering was determined as 17%.
Turning to `CCCCCCCCCCC1(C(=O)OCC)OC1(C)C` (configuration not stated), the half-inhibitory concentration (IC50) result in the assay listed under Rattus norvegicus [1] is on record as “Not Active”. The MED entry with Rattus norvegicus [2] is “inactive”. Besides, in the assay filed under Rattus norvegicus [3], the MEC entry was “inactive”. The Max lowering entry in the assay with Rattus norvegicus [4] was “inactive”.
On to `CCCCCCCCCCCCCCC1(C(N)=O)CO1` (configuration not stated), for which, in the assay filed under Rattus norvegicus [1], the IC50 entry is reported as “Not Active”. For the same compound, in the assay on Rattus norvegicus [6], the minimal effective dose stood at 10 mg/kg. Further, in the assay listed under Rattus norvegicus [3], the MEC result is “inactive”. For the same compound, in the assay with Rattus norvegicus [8], the Max lowering stood at 44%.
Turning to `CCCCCCC1(C(=O)OC)CO1` (configuration not stated), half-maximal inhibition in the assay listed under Rattus norvegicus [5] (Rattus norvegicus) (IC50) required 102 µM. In the assay on Rattus norvegicus [6], the minimal effective dose came to 10 mg/kg. Besides, in the assay listed under Rattus norvegicus [7], the minimal effective concentration was found to be 20 µM. In the assay with Rattus norvegicus [8], this compound gave a Max lowering of 30%.
For `CCCCCCCCCCCCCCC1(C(=O)OCCCC)CO1` (configuration not stated), in that order: 47 µM, 1.5 mg/kg, 10 µM and 40%.
Consider `CCCCCCCCCCCCCCC1(C(=O)N(C)C)CO1` (configuration not stated), for which the 50% inhibitory concentration (IC50) result in the assay listed under Rattus norvegicus [1] is given as “Not Active”. Moreover, the minimal effective dose with Rattus norvegicus [6] came out at 25 mg/kg. Besides, the MEC entry in the assay listed under Rattus norvegicus [3] is “inactive”. Also, the Max lowering in the assay with Rattus norvegicus [8] was determined as 19%.
On to `CCCCCCCCCCCCCCC1(C(=O)[O-])CO1.[Na+]` (configuration not stated), for which the IC50 in the assay filed under Rattus norvegicus [5] was 1 µM. Also, the minimal effective dose with Rattus norvegicus [6] was 2.5 mg/kg. In addition, in the assay filed under Rattus norvegicus [7], the MEC was 0.2 µM. In addition, the Max lowering in the assay with Rattus norvegicus [10] was 38%.
As for `CCCCCCCCCCCCCCC1(C(=O)NCCO)CO1` (configuration not stated), the IC50 result in the assay listed under Rattus norvegicus [1] is recorded as “Not Active”. In addition, the minimal effective dose with Rattus norvegicus [6] is 100 mg/kg. In addition, the MEC entry in the assay listed under Rattus norvegicus [3] is “inactive”. In addition, in the assay on Rattus norvegicus [8], the Max lowering was 33%.
With `COC(=O)C1(C)CO1` (configuration not stated), in the assay filed under Rattus norvegicus [1], the IC50 result is recorded as “Not Active”. Also, the MED result in the assay on Rattus norvegicus [2] is “inactive”. Moreover, in the assay filed under Rattus norvegicus [3], the MEC entry is “inactive”. The Max lowering result with Rattus norvegicus [4] was “inactive”.
`CCCCCCCCCCC1(C(=O)OC)CO1` (configuration not stated): in the assay listed under Rattus norvegicus [5] (Rattus norvegicus), the midpoint of inhibition, the IC50, lay at 5 µM. Further, in the assay on Rattus norvegicus [6], the minimal effective dose stood at 10 mg/kg. The minimal effective concentration in the assay filed under Rattus norvegicus [7] is 0.5 µM. Further, in the assay with Rattus norvegicus [11], the Max lowering was determined as 32%.
Consider `CCCCCCCCCCCCCCC1(C(=O)OC)CO1` (configuration not stated) [METHYL PALMOXIRATE], for which the IC50 in the assay filed under Rattus norvegicus [5] (Rattus norvegicus) was 2 µM. Besides, the minimal effective dose in the assay on Rattus norvegicus [6] is 4 mg/kg. Moreover, the minimal effective concentration in the assay listed under Rattus norvegicus [7] amounted to 0.1 µM. Besides, the Max lowering in the assay on Rattus norvegicus [12] was found to be 45%.
For `CCCCCCCCCCCCCCC1(C(=O)OC)OC1(C)C` (configuration not stated), the half-maximal inhibitory concentration (IC50) entry in the assay filed under Rattus norvegicus [1] is recorded as “Not Active”. In addition, the MED result with Rattus norvegicus [2] was “inactive”. In the assay filed under Rattus norvegicus [3], the MEC result was “inactive”. In addition, in the assay with Rattus norvegicus [4], the Max lowering entry was “inactive”.
Turning to `CCCCCCCCCCCCCCC1(C(=O)OC)OC1C` (configuration not stated), the half-inhibitory concentration (IC50) result in the assay listed under Rattus norvegicus [1] is given as “Not Active”. For the same compound, the MED entry in the assay with Rattus norvegicus [2] was “inactive”. Also, the MEC result in the assay filed under Rattus norvegicus [3] was “inactive”. The Max lowering result in the assay on Rattus norvegicus [4] is “inactive”.
For `CCCCCCCCCCCCCCC1(CCC(=O)OC)CO1` (configuration not stated), the concentration for half-maximal inhibition (IC50) result in the assay listed under Rattus norvegicus [1] was “Not Active”. Also, the MED result in the assay on Rattus norvegicus [2] is “inactive”. Further, in the assay listed under Rattus norvegicus [3], the MEC entry is “inactive”. Besides, in the assay on Rattus norvegicus [4], the Max lowering entry was “inactive”.
In the case of `CCCCCCCCCCCCCCC1(C(=O)O)CO1` (configuration not stated) [PALMOXIRATE], in the assay on Rattus norvegicus [6], the minimal effective dose worked out at 5 mg/kg. Moreover, in the assay filed under Rattus norvegicus [7], the minimal effective concentration came to 0.1 µM. Moreover, the Max lowering in the assay on Rattus norvegicus [8] is 53%.
In turn, `CCCCCCCCCCCC1(C(=O)OC)CO1` (configuration not stated) yielded an IC50 in the assay filed under Rattus norvegicus [5] (Rattus norvegicus) of 7 µM. Moreover, the minimal effective dose with Rattus norvegicus [6] came to 10 mg/kg. For the same compound, in the assay filed under Rattus norvegicus [7], the minimal effective concentration worked out at 2.5 µM. Besides, the Max lowering with Rattus norvegicus [8] came out at 38%.
For `CCCCCCCCCCCCCCCCCCC1(C(=O)OC)CO1` (configuration not stated), the minimal effective dose in the assay with Rattus norvegicus [6] is 10 mg/kg. In the assay filed under Rattus norvegicus [3], the MEC result is “inactive”. The same compound had a Max lowering in the assay with Rattus norvegicus [8] of 25%.
In the assay listed under Rattus norvegicus [5] (Rattus norvegicus), `CCCCCCCCCCCCC1(C(=O)OC)CO1` (configuration not stated) registered an IC50 of 15 µM. In addition, the minimal effective dose with Rattus norvegicus [6] was found to be 5 mg/kg. Further, the minimal effective concentration in the assay filed under Rattus norvegicus [7] amounted to 1 µM. The compound also had a Max lowering in the assay on Rattus norvegicus [8] of 32%.
For `CCCCCCCCCCCCCCCCC1(C(=O)OC)CO1` (configuration not stated), in that order: 100 µM, 25 mg/kg, 10 µM and 16%.
As to `CCCCCCCCCCCCCCC1(CC(C(=O)OC)C(=O)OC)CO1` (configuration not stated), the half-inhibitory concentration (IC50) entry in the assay filed under Rattus norvegicus [1] is recorded as “Not Active”. The MED entry in the assay with Rattus norvegicus [2] is “inactive”. In the assay filed under Rattus norvegicus [3], the MEC result was “inactive”. Moreover, in the assay on Rattus norvegicus [4], the Max lowering result was “inactive”.
As for `COC(=O)C1(CCCCCCCCCCc2ccccc2)CO1` (configuration not stated), the minimal effective dose in the assay with Rattus norvegicus [6] stood at 10 mg/kg. Also, in the assay on Rattus norvegicus [9], the Max lowering is on record as 36%.

In general, IC50 refers to the concentration at which inhibition is half-maximal. A low value points to higher potency.

(Values after ChEMBL document CHEMBL1123263, “Alkylglycidic acids: potential new hypoglycemic agents” (J Med Chem, 1986).)
